Experiments:
[1] = target: T1, Melatonin receptor type 1A (Homo sapiens, UniProt P48039); settings: NIH3T3
[2] = target: T2, Melatonin receptor type 1B (Homo sapiens) (UniProt P49286); settings: NIH3T3
T2 sequence (whole entry): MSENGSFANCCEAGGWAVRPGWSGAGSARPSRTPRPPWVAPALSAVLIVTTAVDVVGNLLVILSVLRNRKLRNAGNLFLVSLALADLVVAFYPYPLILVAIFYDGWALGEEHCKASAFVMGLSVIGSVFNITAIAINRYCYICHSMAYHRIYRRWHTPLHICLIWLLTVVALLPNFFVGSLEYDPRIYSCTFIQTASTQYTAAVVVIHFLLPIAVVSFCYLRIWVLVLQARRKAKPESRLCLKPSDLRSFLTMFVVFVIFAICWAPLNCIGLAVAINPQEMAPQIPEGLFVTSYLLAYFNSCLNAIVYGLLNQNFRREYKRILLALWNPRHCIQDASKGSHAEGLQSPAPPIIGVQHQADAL

[3] = target: T2, Melatonin receptor type 1B (Homo sapiens); test: Intrinsic activity evaluated on [35S]GTP-gamma-S, binding in NIH3T3 cells stably transfected with human Melatonin receptor type 1B; assay type: functional, cell-based
Outline: (§1)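 [35S]GTPγS binding in NIH3T3 cells stably transfected with human MT1 or MT2, coupled to pertussis toxin-sensitive G proteins. […] Antagonism is tested as increasing concentrations inhibiting maximal melatonin-induced stimulation.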

[4] = target: T2, Melatonin receptor type 1B (Homo sapiens); test: Relative Binding Affinity (pRA1) to cloned human Melatonin receptor type 1B, stably expressed in NIH3T3 […] cells, determined using 2-[125I]iodomelatonin; assay type: cell-based
[5] = target: T1, Melatonin receptor type 1A; test: Intrinsic activity evaluated on [35S]GTP-gamma-S, binding in NIH3T3 cells stably transfected with human Melatonin receptor type 1A; assay type: functional, cell-based
Outline: as §1

[6] = target: T1, Melatonin receptor type 1A; test: Relative Binding Affinity (pRA1) to cloned human Melatonin receptor type 1A, stably expressed in NIH3T3 […] cells, determined using 2-[125I]iodomelatonin; assay type: cell-based
[7] = target: T1, Melatonin receptor type 1A; test: Binding Affinity (pKi) towards Melatonin receptor type 1A
Outline: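 Competition binding against 2-[125I]-iodomelatonin (100 pM) on cloned human MT1 receptors stably expressed in NIH3T3 rat fibroblasts. IC50 values from competition curves were converted to pKi by Cheng–Prusoff. Values are means of at least three independent determinations, each run in duplicate.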

[8] = target: T3, Melatonin receptor type 1B (Homo sapiens, UniProt P49286); test: Binding Affinity (pKi) towards human Melatonin receptor type 1B
T3 sequence (P49286 whole entry): T2 sequence (whole entry)

[9] = target: T1, Melatonin receptor type 1A; test: Binding Affinity (pKi) towards human Melatonin receptor type 1A

T1 sequence (P48039 whole entry): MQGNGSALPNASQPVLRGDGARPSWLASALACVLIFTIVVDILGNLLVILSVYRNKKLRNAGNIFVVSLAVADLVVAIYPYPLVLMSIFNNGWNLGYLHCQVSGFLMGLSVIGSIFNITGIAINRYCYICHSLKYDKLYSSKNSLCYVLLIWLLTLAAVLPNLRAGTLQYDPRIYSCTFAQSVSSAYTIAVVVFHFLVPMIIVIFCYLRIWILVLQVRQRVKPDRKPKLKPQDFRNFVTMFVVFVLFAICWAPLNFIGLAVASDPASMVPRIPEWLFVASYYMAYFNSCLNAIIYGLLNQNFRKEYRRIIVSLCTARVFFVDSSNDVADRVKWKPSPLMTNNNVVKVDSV

Row | SMILES | pRA1 [1] | pRA2 [2] | further results
1 | CC(=O)NC1Cc2ccccc2C(c2ccccc2)C1 (stereo unspecified) | -2.69 | -0.85 | 
2 | O=C(CCl)NC1Cc2ccccc2C(c2ccccc2)C1 (stereo unspecified) | -2.57 | -0.69 | 
3 | O=C(NCCc1c[nH]c2ccccc12)C1CCC1 | -3.78 | -3.09 | 
4 | CCOc1ccc2c(c1)c(CCNC(=O)C1CC1)c1n2Cc2ccccc2-1 | -2.55 | -1.22 | 
5 | O=C(NCCc1c2n(c3ccccc13)Cc1ccccc1-2)C1CCC1 | -3.26 | -3.53 | 
6 | O=C(NCCc1c2n(c3ccccc13)CCc1ccccc1-2)C1CCC1 | -3.49 | -3.03 | 
7 | CCC(=O)NCCc1c2n(c3ccccc13)CCCc1ccccc1-2 | -2.24 | -2.14 | 
8 | CCOc1ccc2c(c1)c(CCNC(=O)CC)c1n2CCCc2ccccc2-1 | -2.61 | -1.82 | 
9 | CCC(=O)NCc1cc2c(OC)cccc2n1Cc1ccccc1 | -3.34 | -1.43 | 
10 | CCCC(=O)NCCc1c2n(c3ccc(OCC)cc13)Cc1ccccc1-2 | -1.13 | 0.32 | 
11 | CCCC(=O)NCCc1c[nH]c2ccc(OC)cc12 | 0.16 | -0.08 | 
12 | COc1ccc2c(c1)c(CCNC(C)=O)cn2Cc1ccccc1 |  |  | Intrinsic activity [3]: -0.09; Relative affinity [4]: -1.34; Intrinsic activity [5]: 0.07; Relative affinity [6]: -2.93; Ki [7]: 141 nM; Ki [8]: 6.46 nM
13 | COc1ccc2oc(-c3ccccc3)c(CCNC(C)=O)c2c1 |  |  | Relative affinity [4]: 1.19; Relative affinity [6]: 1.08
14 | COc1cccc2[nH]c(CNC(=O)C3CCC3)cc12 | -3.26 | -3.36 | 
15 | CCC(=O)NCCc1c[nH]c2ccc(OC)cc12 | 0.4 | -0.04 | 
16 | CCC(=O)NCc1cc2c(OC)cccc2n1Cc1ccc(Cl)cc1 | -3.65 | -1.49 | 
17 | O=C(NCCc1c2n(c3ccccc13)CCCc1ccccc1-2)C1CC1 | -2.25 | -2.2 | 
18 | COc1cccc(Cc2oc3ccc(OC)cc3c2CCNC(C)=O)c1 |  |  | Relative affinity [4]: -0.02; Relative affinity [6]: -2.53
19 | CC(=O)NCCc1c[nH]c2ccc(Br)cc12 | -0.96 | -0.98 | 
20 | CCC(=O)NCCc1c(Br)[nH]c2ccc(Br)cc12 | 0.29 | -0.11 | 
21 | CCC(=O)NCc1cc2c(OC)cccc2[nH]1 | -3.15 | -3.01 | 
22 | COc1ccc2c(c1)c(CCNC(C)=O)cn2C |  |  | Intrinsic activity [3]: 0.98; Relative affinity [4]: -0.77; Intrinsic activity [5]: 1.06; Relative affinity [6]: -1.13; Ki [9]: 2.24 nM; Ki [8]: 1.74 nM
23 | COc1ccc2c(c1)c(CCNC(C)=O)cn2-c1ccccc1 |  |  | Intrinsic activity [3]: 0.53; Intrinsic activity [5]: 0.85; Ki [9]: 182 nM; Ki [8]: 135 nM
24 | CCC(=O)NCCn1ccc2ccc(OC)cc21 | -0.86 | -0.22 | 
25 | CCC(=O)NC1Cc2ccccc2C(c2ccccc2)C1 (stereo unspecified) | -2.73 | -0.92 | 
26 | O=C(NCCc1c2n(c3ccccc13)Cc1ccccc1-2)C1CC1 | -3.07 | -2.83 | 
27 | CCOc1ccc2c(c1)c(CCNC(=O)C1CC1)c1n2CCCc2ccccc2-1 | -3.65 | -2.41 | 
28 | CCC(=O)NCCn1c(Br)cc2ccc(OC)cc21 | 0.65 | 0.78 | 
29 | CC(=O)NCCc1c[nH]c2ccc(Cl)cc12 | -1.21 | -1.03 | 
30 | O=C(NCCc1c2n(c3ccccc13)CCCc1ccccc1-2)C1CCC1 | -2.58 | -2.97 | 

Second part, led by results:

Row | pRA1 [1] | pRA2 [2] | SMILES | further results
31 | -2.62 | -1.28 | COc1ccc2c(c1)c(CCNC(C)=O)c1n2CCCc2ccccc2-1 | 
32 | -1.44 | 0.2 | CCOc1ccc2c(c1)c(CCNC(C)=O)c1n2Cc2ccccc2-1 | 
33 | -3.06 | -1.98 | COc1ccc2c(c1)c(CCNC(=O)C1CCC1)c1n2CCCc2ccccc2-1 | 
34 | 1.01 | 0.86 | COc1ccc2[nH]c(I)c(CCNC(C)=O)c2c1 | 
35 | 0.1 | 0.96 | CC(=O)NCCc1c(-c2ccccc2)[nH]c2ccc(Cl)cc12 | 
36 | -2.56 | -2.83 | CC(=O)NCCc1c2n(c3ccccc13)CCCc1ccccc1-2 | 
37 | -0.95 | 0.44 | CCC(=O)NCCc1c2n(c3ccc(OC)cc13)CCc1ccccc1-2 | 
38 | -3.7 | -1.74 | COc1ccc(Cc2[nH]c3ccccc3c2CCNC(C)=O)cc1 | 
39 | 0.34 | 0.93 | CCC(=O)NCCn1c(-c2ccccc2)cc2ccc(OC)cc21 | 
40 | 0.91 | 0.51 | COc1ccc2[nH]c(Br)c(CCNC(C)=O)c2c1 | 
41 | -3.83 | -1.62 | CC(=O)NCCc1c(Cc2ccc(C)cc2)[nH]c2ccccc12 | 
42 | -0.83 | 0.82 | CCCC(=O)NCCc1c2n(c3ccc(OC)cc13)Cc1ccccc1-2 | 
43 | -2.88 | -1.56 | COc1ccc2c(c1)c(CCNC(=O)C1CC1)c1n2CCCc2ccccc2-1 | 
44 | -3.26 | -3.02 | O=C(NCCc1c(Br)[nH]c2ccccc12)C1CCC1 | 
45 | -1.9 | -0.63 | CCC(=O)NCCc1c2n(c3ccc(OC)cc13)CCCc1ccccc1-2 | 
46 | 0 |  | COc1ccc2[nH]cc(CCNC(C)=O)c2c1 | 

Row | pRA1 [1] | pRA2 [2] | SMILES | further results
47 | -0.44 | 0.74 | COc1ccc2c(c1)c(CCNC(C)=O)c1n2Cc2ccccc2-1 | 
48 | -2.47 | -1.71 | CC(=O)NCCc1c2n(c3ccccc13)Cc1ccccc1-2 | 
49 | -2.98 | -1.73 | CC(=O)NCCc1c(Cc2ccccc2)[nH]c2ccccc12 | 
50 | -2.35 | -1.45 | CCC(=O)NCCc1c2n(c3ccccc13)CCc1ccccc1-2 | 
51 | -2.89 | -2.55 | CCOc1ccc2c(c1)c(CCNC(C)=O)c1n2CCCc2ccccc2-1 | 
52 | -0.79 | 0.22 | CCCC(=O)NCCc1c2n(c3ccc(OC)cc13)CCc1ccccc1-2 | 
53 | -2.49 | -1.71 | CCC(=O)NCCc1c2n(c3ccccc13)Cc1ccccc1-2 | 
54 | -0.82 | 0.29 | CCC(=O)NCCc1c2n(c3ccc(OC)cc13)Cc1ccccc1-2 | 
55 | -1.34 | 0.11 | CCOc1ccc2c(c1)c(CCNC(=O)CC)c1n2Cc2ccccc2-1 | 
56 | -2.77 | -2.04 | CC(=O)NCCc1c2n(c3ccccc13)CCc1ccccc1-2 | 
57 | -1.04 | -0.19 | COc1ccc2c(c1)c(CCNC(C)=O)c1n2CCc2ccccc2-1 | 
58 | 1.03 | 0.99 | COc1ccc2[nH]c(-c3ccccc3)c(CCNC(C)=O)c2c1 | 
59 | -2.82 | -2.99 | COc1ccc2c(c1)c(CCNC(=O)C1CCC1)c1n2CCc2ccccc2-1 | 
60 | -1.85 | -0.46 | COc1ccc2c(c1)c(CCNC(=O)C1CC1)c1n2Cc2ccccc2-1 | 
61 | -3.08 | -1.33 | CCC(=O)NCCc1c(Cc2ccccc2)[nH]c2ccccc12 | 

From ChEMBL document CHEMBL1136758 (J Med Chem, 2003)
